bCat nuc transl: modulators of beta-catenin nuclear translocation, primary screen, imaging, HeLa cells, immunofluorescence, high-content | AID 1665, 2009 | hit rate 0.3% among 190,000 | nuclear translocation activity, % at 5 µM;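 active = nuclear translocation activity above 50% at 5 µM, with a well cell count of 50 or more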;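 note: per-cell ratio of nuclear to cytoplasmic median beta-catenin stain intensity; plate controls were DMSO negative control for no effect and GSK-3 inhibitor IX positive control for full effect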
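Test system: human HeLa cells, native beta-catenin. Compound dosing: 5 µM primary single dose, 0.1% DMSO, 0.02–20 µM confirmation series. Incubation: compound exposure 24 h at 37°C. Detection: beta-catenin immunostaining with DAPI counterstain, 20x imaging, 6 fields/well. Read-out basis: Nuclear/cytoplasmic beta-catenin signal ratio, % activation.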
Autophagy mod: autophagy modulators in MEF cells, primary screen, imaging, high-content, MEF GFP-LC3; MEF GFP-LC3 puncta imaging; test concentration mostly 10 µM; calls only at 10 µM (by protocol); hit rate 0.98% among 190,000; AID 463193, 2010;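 active = percentage of spot-positive cells more than 3 SD above its plate mean, without a fluorescence outlier flag or 80% toxicity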;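 note: spot-positive cell cutoff set from DMSO-treated cells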
MT stabilize HCS: microtubule stabilizers in HeLa cells, primary screen, imaging, high-content imaging | HeLa tubulin immunostaining HCS, 24 h; share of cells brighter than vehicle mean+2SD | % tubulin-high responders, % at 10 µM | hit rate 0.83% among 200,000;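 active = plate Z-score above 3 for both tubulin-high and condensed-nucleus cell shares, with cell loss under 80%, at 10 µM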;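 note: anti alpha tubulin signal scored within the nucleus-defined area of each cell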
Arbovirus anti: antivirals against arbovirus infection, primary screen, cell-based, full library, 10K replicate subset; arbovirus infection cell-based antiviral screen; inhibition, % at 10 µM; hit rate 0.37% among 200,000; in the data active = inhibition above about 30%
ABCB1 inh: ABCB1 efflux pump inhibitors, primary screen, cell-based, multiplex, flow cytometry, ABCG2 counter-screen | inhibition, % at 6.6 µM | AID 1326, 2008 | CCRF-Adr cells, JC-1 efflux | ATP-dependent translocase ABCB1 (Homo sapiens), P08183 | hit rate 0.067% among 190,000; in the data active = inhibition above about 40%;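 note: 0% = vehicle and 100% = reference inhibitor; higher value means more JC-1 retained so stronger ABCB1 efflux block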
ABCG2 inh: ABCG2 efflux pump inhibitors, primary screen, multiplex with ABCB1, IgMXP3 cells, flow cytometry; JC-1 efflux; Broad substrate specificity ATP-binding cassette transporter ABCG2 (Homo sapiens), Q9UNQ0; hit rate 0.1% among 190,000; inhibition, % at 6.6 µM; AID 1325, 2008;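 active = inhibition above 80%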;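 note: 0% = DMSO and 100% = nicardipine control wells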
Target sequence (Q9UNQ0 whole entry, looked up): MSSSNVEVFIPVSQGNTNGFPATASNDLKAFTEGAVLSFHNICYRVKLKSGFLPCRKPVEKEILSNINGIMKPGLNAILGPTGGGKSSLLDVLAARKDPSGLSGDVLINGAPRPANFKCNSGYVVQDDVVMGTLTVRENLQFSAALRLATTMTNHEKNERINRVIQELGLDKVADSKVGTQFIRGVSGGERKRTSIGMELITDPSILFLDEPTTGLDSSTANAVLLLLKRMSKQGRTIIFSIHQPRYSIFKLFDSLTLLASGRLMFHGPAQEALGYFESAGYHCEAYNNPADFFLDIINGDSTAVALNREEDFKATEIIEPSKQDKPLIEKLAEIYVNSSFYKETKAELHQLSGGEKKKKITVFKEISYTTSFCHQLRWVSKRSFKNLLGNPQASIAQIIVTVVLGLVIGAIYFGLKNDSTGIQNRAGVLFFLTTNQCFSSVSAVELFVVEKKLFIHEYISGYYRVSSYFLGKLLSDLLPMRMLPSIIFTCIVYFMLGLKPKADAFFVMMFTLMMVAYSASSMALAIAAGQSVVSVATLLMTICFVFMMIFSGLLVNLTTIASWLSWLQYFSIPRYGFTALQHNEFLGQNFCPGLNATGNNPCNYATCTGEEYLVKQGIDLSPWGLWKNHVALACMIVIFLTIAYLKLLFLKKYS
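Assay system – ABCG2 IgMXP3 and barcoded ABCB1 CCRF-Adr cell mix · Input – 3 million cells/mL in well · Reagent – JC-1 fluorescent substrate · Compound – single test compound dose, 6.6 µM final · Timing – 10 min exposure at 25 °C with rotation, no wash · Detection – flow cytometry of retained JC-1 fluorescence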
* = called active by the depositor; i = inactive; · = not tested or not shown; + = active, no number. Compounds with a hit are over-represented: about 2.1% of the library has one in this group of screens.

SMILES | bCat nuc transl | Autophagy mod | MT stabilize HCS | Arbovirus anti | ABCB1 inh | ABCG2 inh
CC(C)(C)NC(=O)NC(=O)CN1CCN(S(=O)(=O)c2ccccc2)CC1 | 0 | · | · | · | · | ·
COc1cc(Br)cc(-c2nc3c(c(=O)[nH]c(=O)n3Cc3ccccc3)n2C)c1O | -2 | i | 2 | 53* | 0 | 0
O=C(COc1ccccc1)NCC1CCCO1 (stereo not given) | -1 | i | 2 | -1 | 1 | -2
O=C(/C=C/c1ccc(S(=O)(=O)N2CCOCC2)cc1)NC(=S)NCCCn1ccnc1 | 21 | i | 6 | 3 | 1 | 7
CCCCCOc1ccc(C(=O)NCC(=O)NCC(=O)OCC)cc1 | 9 | i | 36* | -18 | -2 | -3
COc1ccccc1NC(=O)C1=C(C)N(c2ccccc2)C(=S)NC1c1cccc(C(F)(F)F)c1 (stereo not given) | · | i | 3 | 3 | 2 | 12
COC1=NS(=O)(=O)c2ccccc21 | -1 | i | 5 | 5 | 0 | 3
CCOC(=O)c1[nH]c2c(c1C)C(=O)CC(c1ccc(OCC)c(OC)c1)C2 (stereo not given) | -1 | i | 2 | 2 | 0 | 17
Cn1c(CCCOc2ccc(Cl)cc2Cl)nnc1SCC(=O)Nc1ccc(F)c(Cl)c1 | -3 | i | 4 | -11 | 0 | 0
COC(=O)c1ccc(Nc2cc(C)nc3ccccc23)cc1 | 79* | · | · | · | · | ·
O=C(CSc1ncn(-c2ccccc2)n1)Nc1nc(-c2ccccc2)cs1 | -2 | i | 1 | -3 | -1 | -1
CCN(CC)c1nc(C#N)cc(-c2ccc(OC)cc2)n1 | -6 | i | 63* | -9 | 1 | 13
O=C(CCc1ccccc1)Nc1ncc2c(n1)CCCC2=O | -4 | i | 4 | 5 | 1 | 8
CC1=NNC(=O)c2ccccc2O1 | 1 | i | 2 | 1 | 1 | 5
Cc1ccc2oc(-c3ccc(NC(=O)CC(C)C)cc3)nc2c1 | -7 | i | 2 | -5 | 0 | 2
CC(C)c1ccc(C2C3=C(COC3=O)Nc3cc4c(cc32)OCO4)cc1 (stereo not given) | 74* | i | 5 | -10 | 1 | 1
CC(=O)Nc1ccccc1C(=O)C(=O)Nc1cccc(Br)c1 | 0 | i | 3 | -10 | 1 | 5
CC1(C)CC(=O)C2=C(C1)C(c1cn(-c3ccccc3)nc1-c1ccccc1)C(C#N)=C(N)O2 (stereo not given) | -1 | i | 10 | -7 | 0 | -1
CC1=CC(=NOC(=O)/C=C/c2ccccc2)C=C(C)C1=O | 1 | i | 1 | -5 | 0 | 1
CCOc1ccc(C2c3cc(OC)c(OC)cc3CC(=O)N2c2ccc(OC)cc2)cc1 (stereo not given) | 11 | i | 42* | -24 | 0 | -2
O=C(N/N=C/C=C/c1ccccc1)c1n[nH]c2c1CCC2 | 176* | i | 25* | -23 | 0 | 0
CCN(CC)CCCNC(=O)c1[nH]c(C)c(C(=O)NC2CCCCC2)c1C | 3 | i | 1 | 2 | 1 | 3
CCOCCCNC(=O)/C(C#N)=C/c1ccc(Cl)c([N+](=O)[O-])c1 | 5 | i | 4 | -27 | 1 | 15
CCN1/C(=C2\OC(=S)N(C)C2=O)Sc2ccccc21 | -1 | + | 4 | -3 | 0 | 46
COc1ccc(N2CCN(c3nc4ccccn4c(=O)c3C=O)CC2)cc1 | 2 | i | 2 | -10 | 1 | 16
SMILES | bCat nuc transl | Autophagy mod | MT stabilize HCS | Arbovirus anti | ABCB1 inh | ABCG2 inh
Clc1ccc2[nH]c3c(c2c1)CCc1cn[nH]c1-3 | 13 | i | 16* | -26 | 0 | 1
C=CCNC(=O)/C(C#N)=C\c1cc(Cl)c(O)c(OCC)c1 | 6 | i | 4 | -20 | -1 | 62
Cc1cc(N=Cc2c(O)ccc3ccccc23)no1 | 2 | i | 2 | 3 | 1 | 7
COc1ccc(C(=O)N/N=C/C(Br)=C/c2ccccc2)cc1 | -2 | i | 7 | 12 | -2 | -8
CCCn1c(=NC(=O)c2ccco2)c(C(=O)OCC)cc2c(=O)n3ccccc3nc21 | 0 | i | 1 | -2 | 1 | 1
Cc1ccc(CNC(=O)c2ccccc2NC(=O)CSc2nnnn2C)cc1 | 2 | + | 4 | 4 | 1 | 2
Cc1ccc(OCC(=O)N/N=C\c2c(C)n(C)c3ccccc23)c([N+](=O)[O-])c1 | 3 | i | 47* | -10 | 0 | 1
COc1ccc(NC(=O)CSc2nc3ccccc3c3nc4ccccc4n23)cc1 | 28 | i | 25* | -14 | 1 | 2
O=C(Nc1ccncc1)C1CCCN(S(=O)(=O)c2cccc3cccnc23)C1 (stereo not given) | 88* | · | 22* | -9 | 0 | 1
O=C(O)c1c(NC(=O)c2cccc3ccccc23)sc2c1CCC2 | 0 | i | 2 | 55* | 0 | 1
O=C(N/N=C/c1cccs1)C1COc2ccccc2O1 (stereo not given) | 11 | i | 40* | -19 | 0 | 0
CCN(CC)c1ccc(NC(=O)c2ccc(=O)[nH]c2)cc1S(=O)(=O)Nc1ccccc1OC | 2 | i | 28* | -7 | 0 | 0
O=C(N/N=C/c1ccc(Br)cc1)c1ccccc1-n1cccc1 | 12 | i | 47* | -12 | 0 | 2
COc1ccccc1NCC(=O)NNC(C)C(=O)Nc1cccc(Cl)c1 (stereo not given) | -1 | + | 1 | 3 | 1 | 5
c1ccc2nc(-c3ccc(N4CCOCC4)cc3)ccc2c1 | -1 | i | 1 | -9 | 0 | 0
Cc1ccc(-c2cc(C(=O)N/N=C/C(Br)=C/c3ccccc3)n[nH]2)o1 | 5 | i | 12* | -8 | -1 | -1
CC(=O)Cc1nsc(NC(=O)c2ccc(-c3ccccc3Cl)o2)n1 | 2 | i | 24* | -18 | -1 | -2
O=S(=O)(c1ccc(Cl)s1)N1CCN(C/C=C/c2ccccc2)CC1 | -5 | i | 5 | 1 | 0 | 1
O=C(Nc1ccc(N2CCOCC2)cc1)C1CC(=O)N(c2ccccc2)C1 (stereo not given) | 0 | i | 2 | -6 | 0 | 0
Cc1coc(NC(=O)CSc2nc(-c3ccc(Cl)cc3)cc(C(F)(F)F)c2C#N)n1 | -2 | i | 2 | 7 | 0 | -1
COC(=O)c1ccc(COc2ccccc2/C=N/NS(=O)(=O)c2ccccc2)cc1 | 1 | i | 23* | -16 | 1 | 5
O=C(O)CSCCC(=O)Nc1ccc(F)cc1 | -1 | + | 3 | -1 | 0 | 2
CCCC(O)(CCC)C(=O)NN1CCCCC1 | 1 | i | 2 | -1 | 1 | 4
COc1ccc(-c2coc3cc(O)ccc3c2=O)cc1O | -2 | i | 3 | 8 | 0 | 7
